Legend:
Rattus norvegicus [1] = assay: Antihypertensive activity in spontaneous hypertensive rat assessed as reduction in systolic blood pressure at 20 mg/kg/day, po for 7 days (reference value: 121.2 +/- 4.5 mmHg); format: functional, Artery
Method in brief: (§1)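 Male SHR, 13 weeks old, received 20 mg/kg orally once daily for 14 days. Noninvasive tail-cuff plethysmography 4 h post-dose gave systolic pressure, diastolic pressure and heart rate. Measurements were made at baseline and on days 1, 3, 5, 7, 11 and 14. n = 6, mean ± SEM.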

Rattus norvegicus [2] = assay: Antihypertensive activity in spontaneous hypertensive rat assessed as reduction in systolic blood pressure at 20 mg/kg/day, po for 14 days (reference value: 121.2 +/- 4.5 mmHg); format: functional, Artery; method in brief: as §1
Rattus norvegicus [3] = assay: Antihypertensive activity in spontaneous hypertensive rat assessed as reduction in diastolic blood pressure at 20 mg/kg/day, po for 7 days (reference value: 72.6 +/- 4.7 mmHg); format: functional, Artery; method in brief: as §1
Rattus norvegicus [4] = assay: Antihypertensive activity in spontaneous hypertensive rat assessed as reduction in diastolic blood pressure at 20 mg/kg/day, po for 14 days (reference value: 72.6 +/- 4.7 mmHg); format: functional, Artery; method in brief: as §1
Rattus norvegicus [5] = assay: Effect on heart rate in spontaneous hypertensive rat at 20 mg/kg/day, po for 7 days (reference value: 383 +/- 21 bpm); format: organism-based; design: route oral; conditions: in vivo, 168 h; method in brief: as §1
Rattus norvegicus [6] = assay: Effect on heart rate in spontaneous hypertensive rat at 20 mg/kg/day, po for 14 days (reference value: 383 +/- 21 bpm); format: organism-based; design: route oral; conditions: in vivo, 336 h; method in brief: as §1
[7] = molecular target: T1, Adenosine receptor A1 (Homo sapiens) (UniProt P30542); assay: Displacement of [3H]CCPA from human recombinant A1 receptor expressed in CHO cells at 10 uM; format: cell-based
T1 sequence (whole entry): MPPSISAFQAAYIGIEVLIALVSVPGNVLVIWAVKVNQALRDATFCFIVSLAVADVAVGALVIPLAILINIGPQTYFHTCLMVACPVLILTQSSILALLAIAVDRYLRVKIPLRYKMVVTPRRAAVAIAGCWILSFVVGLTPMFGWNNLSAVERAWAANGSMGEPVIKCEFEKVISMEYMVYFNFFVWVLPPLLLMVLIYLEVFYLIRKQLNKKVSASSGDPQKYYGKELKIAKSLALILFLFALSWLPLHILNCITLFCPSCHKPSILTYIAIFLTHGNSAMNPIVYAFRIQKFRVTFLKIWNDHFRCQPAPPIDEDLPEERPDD
Method in brief: (§2)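 Radioligand competition binding used agonist radioligands at these levels: [3H]CCPA 1 nM for A1, [3H]CGS21680 6 nM for A2A, and [125I]AB-MECA 0.15 nM for A3. Results are expressed as percent inhibition of control specific binding: 100 − (measured specific binding / control specific binding × 100).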

[8] = molecular target: Adenosine receptor A2a (Homo sapiens) (UniProt P29274); assay: Displacement of [3HCGS21680 from human recombinant A2A receptor expressed in HEK293 cells at 10 uM; format: cell-based; method in brief: as §2
Sequence of Adenosine receptor A2a (Homo sapiens) (P29274 whole entry): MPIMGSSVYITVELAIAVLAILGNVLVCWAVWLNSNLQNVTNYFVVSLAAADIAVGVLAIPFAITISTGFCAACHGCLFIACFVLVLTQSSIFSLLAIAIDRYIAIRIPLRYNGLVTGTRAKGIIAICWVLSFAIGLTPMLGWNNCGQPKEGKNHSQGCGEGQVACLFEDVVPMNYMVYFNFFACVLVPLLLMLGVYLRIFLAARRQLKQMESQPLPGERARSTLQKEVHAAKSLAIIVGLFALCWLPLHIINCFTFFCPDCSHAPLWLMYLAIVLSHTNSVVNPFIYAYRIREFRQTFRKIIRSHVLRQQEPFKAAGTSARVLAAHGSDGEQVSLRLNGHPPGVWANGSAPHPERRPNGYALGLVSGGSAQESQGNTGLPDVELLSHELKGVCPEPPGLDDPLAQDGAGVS

[9] = molecular target: T2, Adenosine receptor A3 (Homo sapiens) (UniProt P0DMS8); assay: Displacement of [[125I]AB-MECA from human recombinant A3 receptor expressed in HEK293 cells at 10 uM; format: cell-based; method in brief: as §2
T2 sequence (whole entry): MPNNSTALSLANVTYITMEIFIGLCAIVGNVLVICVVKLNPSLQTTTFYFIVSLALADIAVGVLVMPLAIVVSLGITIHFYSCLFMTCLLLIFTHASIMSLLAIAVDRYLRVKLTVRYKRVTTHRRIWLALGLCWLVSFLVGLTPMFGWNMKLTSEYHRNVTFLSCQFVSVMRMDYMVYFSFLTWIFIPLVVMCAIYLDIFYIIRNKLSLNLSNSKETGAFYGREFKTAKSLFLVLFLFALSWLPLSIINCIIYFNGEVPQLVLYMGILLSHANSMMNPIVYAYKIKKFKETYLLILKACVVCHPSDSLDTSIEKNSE

Aorta [10] = assay: Vasorelaxation activity in WKY rat aortic rings with denuded endothelium assessed as reduction in phenylephrine-induced contraction relative to untreated control; format: functional; design: scale not given: the % may be the effect or the level left
Method in brief: (§3)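 Isolated thoracic aortic rings from WKY rats were studied by isometric tension recording. Endothelium was judged intact when acetylcholine gave >80% relaxation, and was removed mechanically where stated. Rings were precontracted with a single phenylephrine concentration (10), then exposed to cumulative test concentrations (1–300). DMSO served as control. L-NAME, ZM 241385 (100 nM) or glibenclamide (5 µM) were added 20 min before phenylephrine. IC50 was derived per experiment. n = 6, mean ± SEM.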

Aorta [11] = assay: Vasorelaxation activity in WKY rat aortic rings with intact endothelium assessed as reduction in phenylephrine-induced contraction relative to untreated control; format: functional; design: scale not given: the % may be the effect or the level left; method in brief: as §3
Aorta [12] = assay: Vasorelaxation activity in WKY rat aortic rings with denuded endothelium assessed as reduction in phenylephrine-induced contraction in presence of 5 uM KATP channel blocker glibenclamide; format: functional; design: scale not given: the % may be the effect or the level left; method in brief: as §3
Aorta [13] = assay: Vasorelaxation activity in WKY rat aortic rings with intact endothelium assessed as reduction in phenylephrine-induced contraction in presence of 100 nM A2A antagonist ZM241385; format: functional; design: scale not given: the % may be the effect or the level left; method in brief: as §3
Aorta [14] = assay: Vasorelaxation activity in WKY rat aortic rings with intact endothelium assessed as reduction in phenylephrine-induced contraction in presence of 100 uM NOS inhibitor L-NAME; format: functional; design: scale not given: the % may be the effect or the level left; method in brief: as §3
Aorta [15] = assay: Vasorelaxation activity in WKY rat aortic rings with intact endothelium assessed as reduction in phenylephrine-induced contraction; format: functional, tissue-based; method in brief: as §3
Rattus norvegicus [16] = assay: Effect on heart rate in WKY rat at 10 mg/kg/day, ip for 7 days (reference value: 383 +/- 21 bpm); conditions: in vivo, 168 h
Rattus norvegicus [17] = assay: Effect on heart rate in WKY rat at 10 mg/kg/day, ip for 14 days (reference value: 383 +/- 21 bpm); conditions: in vivo, 336 h
Rattus norvegicus [18] = assay: Effect on diastolic blood pressure in WKY rat at 10 mg/kg/day, ip for 7 days (reference value: 72.6 +/- 4.7 mmHg); conditions: in vivo, 168 h
Rattus norvegicus [19] = assay: Effect on systolic blood pressure in WKY rat at 10 mg/kg/day, ip for 7 days (reference value: 121.1 +/- 4.5 mmHg); conditions: in vivo, 168 h
Rattus norvegicus [20] = assay: Effect on diastolic blood pressure in WKY rat at 10 mg/kg/day, ip for 14 days (reference value: 72.6 +/- 4.7 mmHg); conditions: in vivo, 336 h
Rattus norvegicus [21] = assay: Effect on systolic blood pressure in WKY rat at 10 mg/kg/day, ip for 14 days (reference value: 121.1 +/- 4.5 mmHg); conditions: in vivo, 336 h
Rattus norvegicus [22] = assay: Effect on heart rate in spontaneous hypertensive rat at 10 mg/kg/day, ip for 7 days (reference value: 419 +/- 11 bpm); conditions: in vivo, 168 h
Rattus norvegicus [23] = assay: Effect on heart rate in spontaneous hypertensive rat at 10 mg/kg/day, ip for 14 days (reference value: 419 +/- 11 bpm); conditions: in vivo, 336 h
Rattus norvegicus [24] = assay: Antihypertensive activity in spontaneous hypertensive rat assessed as reduction in systolic blood pressure at 10 mg/kg/day, ip for 7 days (reference value: 226 +/-11 mmHg); conditions: route intraperitoneal
Rattus norvegicus [25] = assay: Antihypertensive activity in spontaneous hypertensive rat assessed as reduction in systolic blood pressure at 10 mg/kg/day, ip for 14 days (reference value: 226 +/-11 mmHg); conditions: route intraperitoneal
Rattus norvegicus [26] = assay: Antihypertensive activity in spontaneous hypertensive rat assessed as reduction in diastolic blood pressure at 10 mg/kg/day, ip for 7 days (reference value: 175.9 +/-7.3 mmHg); conditions: route intraperitoneal
Rattus norvegicus [27] = assay: Antihypertensive activity in spontaneous hypertensive rat assessed as reduction in diastolic blood pressure at 10 mg/kg/day, ip for 14 days (reference value: 175.9 +/-7.3 mmHg); conditions: route intraperitoneal

Question: With O=C(N/N=C/c1ccc2c(c1)OCO2)c1cccs1 as the molecule, how does the Activity (Rattus norvegicus [1]) read?
Answer: 109 mmHg

Question: And the Activity (Rattus norvegicus [2])?
Answer: 109 mmHg

Question: What about the Activity (Rattus norvegicus [3]) of the same molecule?
Answer: 79.4 mmHg

Question: And the Activity (Rattus norvegicus [4])?
Answer: 88 mmHg

Question: And the Activity (Rattus norvegicus [5])?
Answer: 379 bpm

Question: What about the Activity (Rattus norvegicus [6]) of the same molecule?
Answer: 398 bpm

Question: What about the inhibition [7] of the same molecule?
Answer: 29.1%

Question: What about the inhibition [8] of the same molecule?
Answer: 47.5%

Question: And the inhibition [9]?
Answer: 67.5%

Question: What about the Activity (Aorta [10]) of the same molecule?
Answer: 28.4%

Question: And the Activity (Aorta [11])?
Answer: 100%

Question: And the Activity (Aorta [12])?
Answer: 3.6%

Question: What about the Activity (Aorta [13]) of the same molecule?
Answer: 8.3%

Question: And the Activity (Aorta [14])?
Answer: 9.1%

Question: What about the Activity (Aorta [15]) of the same molecule?
Answer: Dose-dependent effect

Question: And the IC50 (Aorta [15])?
Answer: 6.9 µM

Question: What about the Activity (Rattus norvegicus [16]) of the same molecule?
Answer: 379 bpm

Question: And the Activity (Rattus norvegicus [17])?
Answer: 398 bpm

Question: And the Activity (Rattus norvegicus [18])?
Answer: 79.4 mmHg

Question: What about the Activity (Rattus norvegicus [19]) of the same molecule?
Answer: 109 mmHg

Question: And the Activity (Rattus norvegicus [20])?
Answer: 88 mmHg

Question: And the Activity (Rattus norvegicus [21])?
Answer: 109 mmHg

Question: What about the Activity (Rattus norvegicus [22]) of the same molecule?
Answer: 376 bpm

Question: What about the Activity (Rattus norvegicus [23]) of the same molecule?
Answer: 344.8 bpm

Question: And the Activity (Rattus norvegicus [24])?
Answer: 126.2 mmHg

Question: And the Activity (Rattus norvegicus [25])?
Answer: 118 mmHg

Question: What about the Activity (Rattus norvegicus [26]) of the same molecule?
Answer: 106.2 mmHg

Question: And the Activity (Rattus norvegicus [27])?
Answer: 95.5 mmHg
